Screens: PubChem, several laboratories
Shown are actives, neighbours in structure and some others; about 0.95% of the full set was active somewhere.
ASAP1 inh: inhibitors of human ASAP1 ArfGAP activity, primary screen, biochemical, fluorescence polarization | Arf-GAP with SH3 domain, ANK repeat and PH domain-containing protein 1 (Homo sapiens), … | ASAP1-stimulated ARF1 GTP hydrolysis, GDP FP detection | inhibition, % at 16.5 µM | hit rate 0.19% among 360,000 | AID 624377, 2012; in the data active = inhibition above about 25%
CSN inh: inhibitors of CSN-mediated cullin deneddylation, primary screen, biochemical, fluorescence polarization, uHTS; COP9 signalosome complex subunit 5 (Homo sapiens), Q92905; Purified CSN, SCF-Nedd8-OG deneddylation; hit rate 0.38% among 360,000; inhibition, % at 12.5 µM;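 active = pattern-corrected inhibition above about 35%, with an unprinted fluorescence ratio check between 0.5 and 1.5, limit read from the data, passing the limit was not always enough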
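Schedule: reaction 90 min, room temperature / Assay system: HEK293T-derived human Csn5 enzyme / Input: Csn5 at 0.24 nM final / Measure: inhibition of Csn5 cleavage, % / Control set: substrate-only high control, full reaction low control / Technique: fluorescence polarization of the substrate / Buffer or medium: Tris/NaCl/DTT buffer, pH 7.5 / Reagent: SCFSkp2-Nedd8OG substrate at 10 nM final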
ARFGAP1 inh: inhibitors of rat ARFGAP1 GAP activity, primary screen, biochemical, fluorescence polarization, GDP tracer. inhibition, % at 16.5 µM. ADP-ribosylation factor GTPase-activating protein 1 (Rattus norvegicus), Q62848. hit rate 0.26% among 360,000. AID 651572, 2012. Arfgap1-stimulated ARF1 GTP hydrolysis, GDP FP detection;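 active = inhibition above a per-plate limit, mean inhibition of low control wells plus 3 SD, cut at about 25% in these data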
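Material: truncated rat Arfgap1 GAP domain; Incubation: compound-enzyme preincubation 20 min, reaction 120 min, detection 60 min, 25 °C; Read-out: percent inhibition of Arfgap1-stimulated GTP hydrolysis; Technique: FP, GDP Alexa 633 tracer displaced from anti-GDP antibody, 620/688 nm; Controls: No-Arfgap1 wells (100%) versus DMSO full-reaction wells (0%); Replication: single well per compound.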
HNF4A DNA FP: change in binding of human HNF4A to DNA, primary screen, biochemical, fluorescence polarization, FITC-DNA. Hepatocyte nuclear factor 4-alpha (Homo sapiens), P41235. 1 h. activity change, % at 10 µM. hit rate 0.3% among 360,000. AID 1224865, 2016; in the data active = activity change above about 30%, passing the limit was not always enough
CSN deneddyl val: Csn5 deneddylation inhibitors, confirmation, biochemical, fluorescence polarization, single concentration, SCF-Nedd8OG substrate | shares compounds with CSN inh | Csn5 deneddylation of SCF-Nedd8OG, 90 min | inhibition, % at 16.6 µM | hit rate 62% among 540 | AID 720654, 2013; in the data active = inhibition above about 50%
MMP-2 counter: MMP-2 protease inhibition counter-screen, confirmation, counter-screen for CSN deneddylation inhibitor project, biochemical, fluorescence, single concentration. shares compounds with CSN inh. recombinant MMP-2, FRET substrate fluorescence, 60 min. inhibition, % at 16.6 µM. hit rate 33% among 540. AID 720655, 2013;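 active = corrected plate-normalized z-score of 5 or more, or -5 or less, or inhibition of 15% or more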
Thrombin counter: counter-screen for CSN deneddylation inhibitors: bovine thrombin inhibition; shares compounds with CSN inh; bovine thrombin cleavage of Ub4-pepOG, fluorescence polarization; inhibition, % at 16.6 µM; hit rate 49% among 540; AID 720656;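 active = inhibition at or above a set limit, with a fluorescence interference ratio between 0.5 and a set maximum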
Target sequence (P00735 whole entry, looked up): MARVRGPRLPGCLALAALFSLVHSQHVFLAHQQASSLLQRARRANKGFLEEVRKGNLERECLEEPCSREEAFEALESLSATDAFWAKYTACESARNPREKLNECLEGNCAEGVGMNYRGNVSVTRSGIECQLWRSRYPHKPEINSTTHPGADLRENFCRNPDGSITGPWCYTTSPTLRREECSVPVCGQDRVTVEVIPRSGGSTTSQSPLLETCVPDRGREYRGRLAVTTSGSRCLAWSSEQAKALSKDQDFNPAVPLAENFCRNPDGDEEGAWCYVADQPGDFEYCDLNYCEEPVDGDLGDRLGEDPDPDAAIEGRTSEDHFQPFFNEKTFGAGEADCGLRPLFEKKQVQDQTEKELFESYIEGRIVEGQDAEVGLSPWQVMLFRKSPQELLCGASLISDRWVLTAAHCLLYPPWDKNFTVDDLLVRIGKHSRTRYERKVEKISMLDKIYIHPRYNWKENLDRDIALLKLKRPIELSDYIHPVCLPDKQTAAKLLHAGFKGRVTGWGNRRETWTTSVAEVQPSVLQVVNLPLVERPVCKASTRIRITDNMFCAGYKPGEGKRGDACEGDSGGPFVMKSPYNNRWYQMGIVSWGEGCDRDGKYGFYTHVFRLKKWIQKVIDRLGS
Large screens that a line does not name were inactive (follow-up assays come after a bar, where shown).

C[C@]12Cc3ccccc3C1CC1=N[C@@H](c3ccc(C(F)(F)F)cc3)O[C@@]13C[C@@H]2C(=O)N3C1CCN(Cc2ccccc2)CC1 (stereo partly drawn)	none (no result: CSN inh, HNF4A DNA FP)
Nc1[nH]c(C(=O)c2ccccc2)c(-c2cc(F)ccc2Br)c1C(=O)NCCc1c[nH]c2ccccc12	none (no result: CSN inh, HNF4A DNA FP)
COc1cc2c(C)nc3c(c(C)nn3-c3ccccc3)c2cc1OC	none
CC(C)c1nc2oc3c(N(C)CCO)ncnc3c2c2c1CCC2	none
COC(=O)c1sccc1-n1cccc1C(=O)N1CCOCC1	none
O=C1CCCC2=C1C(c1ccco1)Nc1ccc3ccccc3c12 (stereo not drawn)	CSN inh 40 | MMP-2 counter 17 | Thrombin counter inactive
COc1ccc(/C=C2\S/C(=N/S(=O)(=O)c3cccs3)NC2=O)cc1	none
NS(=O)(=O)c1ccc(NC(=O)CN2CCN(Cc3ccccc3)CC2)cc1	none
Cc1cc(NC(=O)/C(C#N)=C/c2ccc(-c3cccc(C(F)(F)F)c3)o2)n(-c2ccccc2)n1	none
Cc1cc(C)cc(N=C2NC(=O)/C(=C/c3cccs3)S2)c1	none
CN1C/C(=C/c2ccccc2[N+](=O)[O-])C(=O)/C(=C\c2ccccc2[N+](=O)[O-])C1	none
CC(=O)c1cccc(NC(=O)CNC(=O)Cc2cccc3ccccc23)c1	none
CCc1sc(NC(=O)C(C)C)nc1-c1ccccc1	none
Cc1nnc(-c2ccccc2)c(=O)n1/N=C/c1c(O)ccc2ccccc12	CSN inh 50 | CSN deneddyl val 109 | MMP-2 counter inactive | Thrombin counter 30
COc1ccccc1N1C(=N)S/C(=C\c2ccc(-c3ccccc3C(=O)O)o2)C1=O	CSN inh 35 | CSN deneddyl val 60 | MMP-2 counter inactive | Thrombin counter 31
NS(=O)(=O)c1cc(C(=O)NC2CCSc3ccccc32)ccc1Cl (stereo not drawn)	CSN inh 64 | CSN deneddyl val inactive | MMP-2 counter inactive | Thrombin counter 49
COC(=O)c1cc(C)nc2c1C(=O)C(=O)C=C2N1CCOCC1	CSN inh 45 | CSN deneddyl val inactive | MMP-2 counter inactive | Thrombin counter inactive
Cc1cc(C(=O)c2ccccc2)cc(C)c1O	none
Cc1cc(/C=C2\SC(=S)NC2=O)c(C)n1-c1ccccc1	CSN inh 40, HNF4A DNA FP 75 | CSN deneddyl val 61 | MMP-2 counter 23 | Thrombin counter 31
CCN1/C(=C/c2ccc3cc(C)ccc3[n+]2C)Sc2ccc3sccc3c21	CSN inh 137 | CSN deneddyl val inactive | MMP-2 counter inactive | Thrombin counter 67
Cc1ccc(NC(=O)N2C3CCCC2CC(NC(=O)C2CC2)C3)cc1 (stereo not drawn)	none
Cc1cc(Nc2cccc(F)c2)cc(=O)n1-c1cccc(F)c1	none (no result: CSN inh, HNF4A DNA FP)
Cc1cc(NC(=O)c2cncc(Br)c2)ccc1NC(=O)c1cc2ccccc2o1	CSN inh 60 | CSN deneddyl val inactive | MMP-2 counter 16 | Thrombin counter inactive
Cc1cccc(C(=O)NC2CCN(C(=S)NCc3ccco3)CC2)c1	none
O=C1C(=O)c2ccc(-c3ccccc3)cc2-c2ccccc21	CSN inh 57 | CSN deneddyl val inactive | MMP-2 counter inactive | Thrombin counter inactive
COc1cccc(/C=N/Nc2nnc(C)n2N)c1O	CSN inh 54 | CSN deneddyl val 107 | MMP-2 counter inactive | Thrombin counter inactive
O=C1NC(=S)S/C1=C\c1cc(Cl)cc(Cl)c1O	CSN inh 45 | CSN deneddyl val 54 | MMP-2 counter inactive | Thrombin counter 56
COc1ccccc1-n1cc([C@@H]2C[C@H]3CN(c4ccccc4)C(=O)[C@]34CCCN24)cn1	CSN inh 54, HNF4A DNA FP 65 | CSN deneddyl val 69 | MMP-2 counter inactive | Thrombin counter 37
CCCCCCCCN1C(=O)[C@@H](CC(=O)NCCCOCCCC)C[C@@]2(C(=O)OC)C1=C[C@H](C(C)(C)C)O[C@@H]2C	none (no result: CSN inh, HNF4A DNA FP)
O=c1cc2oc3cc(O)c(O)cc3c(-c3ccccc3O)c-2cc1O	none (no result: ASAP1 inh, ARFGAP1 inh)
Cc1cccc(N2CCN(C(=S)Nc3ccc4nc(N5CCN(C)CC5)cc(C)c4c3)CC2)c1C	CSN inh 36, HNF4A DNA FP 59 | CSN deneddyl val 97 | MMP-2 counter inactive | Thrombin counter inactive
Cc1cc(/C=C2\SC(=S)NC2=O)c(C)n1-c1ccc(O)cc1	CSN inh 60, HNF4A DNA FP 99 | CSN deneddyl val 50 | MMP-2 counter 28 | Thrombin counter 50
Nc1ccc2c(c1)C(=O)C(=O)c1ccccc1-2	CSN inh 51 | MMP-2 counter inactive | Thrombin counter inactive
CCN1/C(=C/c2ccc3cc(C)ccc3[n+]2CC)Sc2cc(C)ccc21	CSN inh 56, HNF4A DNA FP 109 | CSN deneddyl val 60 | MMP-2 counter inactive | Thrombin counter inactive
Cc1cc(/C=C2\SC(=S)NC2=O)c(C)n1C	CSN inh 76, HNF4A DNA FP 44 | CSN deneddyl val 53 | MMP-2 counter 24 | Thrombin counter 39
Cc1cc(/C=C2/SC(=O)NC2=O)c(C)n1-c1ccc(N2CCOCC2)cc1	none
CN(C)c1ccc(S(=O)(=O)NCC(=O)N2CCN(c3ccccc3)CC2)cc1[N+](=O)[O-]	none
Nc1ccc2c(O)cc(S(=O)(=O)O)cc2c1	CSN inh 36 | CSN deneddyl val 94 | MMP-2 counter 16 | Thrombin counter inactive
O=C(CN1C(=O)/C(=C/c2ccco2)SC1=S)Nc1ccc(C(=O)O)c(O)c1	CSN inh 61 | CSN deneddyl val 54 | MMP-2 counter 18 | Thrombin counter 30
N#Cc1c(NC(=O)/C=C/C(=O)O)sc2c1CCN(Cc1ccccc1)C2	CSN inh 42 | CSN deneddyl val inactive | MMP-2 counter inactive | Thrombin counter 46
O=C(COC(=O)/C=C/c1ccco1)NCc1ccco1	none
O=C(C(=O)N1CCC(CNC(=O)c2ccccc2F)CC1)c1cc2ccccc2o1	none (no result: CSN inh, HNF4A DNA FP)
Cc1c2cc[n+](CCN3CCCCC3)cc2c(C)c2c1[nH]c1ccc(O)cc12	CSN inh 100 (no result: ASAP1 inh, ARFGAP1 inh) | CSN deneddyl val inactive | MMP-2 counter 93 | Thrombin counter 40
O=C(CN1C(=O)/C(=C/c2ccco2)SC1=S)Nc1ccc(O)c(C(=O)O)c1	CSN inh 56 | CSN deneddyl val 57 | MMP-2 counter 21 | Thrombin counter inactive
COc1cccc(/C=C2\SC(=S)N(c3cccnc3)C2=O)c1OC	none
